The values below come from ChEMBL document CHEMBL1147690, “A cassette-dosing approach for improvement of oral bioavailability of dual TACE/MMP inhibitors” (Bioorg Med Chem Lett, 2006).

Data set [1] addresses T1, Disintegrin and metalloproteinase domain-containing protein 17 (Homo sapiens, UniProt P78536). The data set can be described thus: Inhibition of LPS/interferon gamma-stimulated TNFalpha release from HPBMC. It is filed as functional.
Data set [2] deals with T1, Disintegrin and metalloproteinase domain-containing protein 17. The data set can be described thus: Binding affinity to recombinant TACE.
For a further data set, the target named is Collagenase 3 (Homo sapiens, UniProt P45452). In words: Binding affinity to recombinant MMP13.
The target of the next data set is Stromelysin-1 (Homo sapiens, UniProt P08254). In words: Binding affinity to recombinant MMP3. The method, boiled down:
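Recombinant enzyme activity measured by a fluorimetric assay.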

In another data set the target is T2, Interstitial collagenase (Homo sapiens, UniProt P03956).
T2 sequence (P03956 whole entry): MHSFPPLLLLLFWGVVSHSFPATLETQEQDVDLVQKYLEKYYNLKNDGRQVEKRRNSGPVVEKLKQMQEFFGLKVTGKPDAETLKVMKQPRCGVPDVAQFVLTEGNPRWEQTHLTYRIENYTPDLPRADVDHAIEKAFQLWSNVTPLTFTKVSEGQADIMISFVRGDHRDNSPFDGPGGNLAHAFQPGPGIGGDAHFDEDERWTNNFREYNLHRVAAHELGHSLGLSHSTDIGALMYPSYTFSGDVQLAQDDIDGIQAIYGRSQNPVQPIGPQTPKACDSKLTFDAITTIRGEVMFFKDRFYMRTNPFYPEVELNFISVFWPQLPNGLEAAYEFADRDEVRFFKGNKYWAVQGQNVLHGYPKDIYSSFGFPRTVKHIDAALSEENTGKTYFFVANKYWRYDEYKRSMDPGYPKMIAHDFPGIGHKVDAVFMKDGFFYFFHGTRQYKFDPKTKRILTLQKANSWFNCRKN
In words: Binding affinity to recombinant MMP1.

Data set [3] is described as follows: Clearance in rat at 1 mg/kg, iv and 3 mg/kg, po. Format: ADME, organism-based. As to conditions: in vivo. In short, it runs like this: (§1)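 Conscious, permanently cannulated rats (n = 4) were dosed with a five-compound cassette or a single compound. Dosing was 1 mg/kg iv into the femoral vein (30% N-methyl-2-pyrrolidone in PEG 200) and 3 mg/kg po by gavage (3% ethanol in corn oil), in the same animals with a 48 h washout. Femoral-artery plasma was sampled for 24 h (iv) or 7 h (po), acetonitrile-precipitated and analysed by HPLC/MS.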

Data set [4] can be described thus: Volume of distribution in rat at 1 mg/kg, iv and 3 mg/kg, po. As to conditions: in vivo, read-out: Vdss. It is filed as ADME, organism-based. The method, boiled down:
as §1

A short description of data set [5]: Oral bioavailability in rat at 1 mg/kg, iv and 3 mg/kg, po. It is filed as ADME, organism-based. As to conditions: in vivo. The method, boiled down: as §1
The next data set relates to Rattus norvegicus. The data set can be described thus: Cmax in rat at 3 mg/kg, po normalized to 1 mg/kg. The arrangement: dose 3 mg/kg, route oral. As to conditions: in vivo. Format: ADME, organism-based. In short, it runs like this: as §1

Each structure is given as a SMILES string.

T1 sequence (P78536 whole entry, the tested form may be a part): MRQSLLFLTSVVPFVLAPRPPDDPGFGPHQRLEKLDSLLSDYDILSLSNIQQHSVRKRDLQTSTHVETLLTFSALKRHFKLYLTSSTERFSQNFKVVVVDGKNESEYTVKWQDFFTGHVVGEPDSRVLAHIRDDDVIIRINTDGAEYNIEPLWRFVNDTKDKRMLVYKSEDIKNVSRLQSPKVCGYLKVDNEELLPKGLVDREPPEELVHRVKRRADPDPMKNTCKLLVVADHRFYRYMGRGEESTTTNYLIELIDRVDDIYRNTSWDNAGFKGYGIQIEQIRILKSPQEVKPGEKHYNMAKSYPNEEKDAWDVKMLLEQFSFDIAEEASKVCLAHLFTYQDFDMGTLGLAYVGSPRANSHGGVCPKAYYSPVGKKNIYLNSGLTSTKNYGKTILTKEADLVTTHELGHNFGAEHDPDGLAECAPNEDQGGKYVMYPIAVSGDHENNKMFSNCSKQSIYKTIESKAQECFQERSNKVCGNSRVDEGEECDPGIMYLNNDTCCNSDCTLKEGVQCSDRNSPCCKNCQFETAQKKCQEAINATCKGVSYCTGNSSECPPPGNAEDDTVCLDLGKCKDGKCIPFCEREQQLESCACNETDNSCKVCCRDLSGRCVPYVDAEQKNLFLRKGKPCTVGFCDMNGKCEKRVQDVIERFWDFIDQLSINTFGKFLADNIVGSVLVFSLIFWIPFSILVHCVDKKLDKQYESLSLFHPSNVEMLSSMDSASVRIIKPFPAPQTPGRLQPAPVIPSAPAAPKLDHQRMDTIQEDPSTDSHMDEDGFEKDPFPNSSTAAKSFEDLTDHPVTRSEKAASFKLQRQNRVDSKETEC
Stromelysin-1, sequence (P08254 whole entry): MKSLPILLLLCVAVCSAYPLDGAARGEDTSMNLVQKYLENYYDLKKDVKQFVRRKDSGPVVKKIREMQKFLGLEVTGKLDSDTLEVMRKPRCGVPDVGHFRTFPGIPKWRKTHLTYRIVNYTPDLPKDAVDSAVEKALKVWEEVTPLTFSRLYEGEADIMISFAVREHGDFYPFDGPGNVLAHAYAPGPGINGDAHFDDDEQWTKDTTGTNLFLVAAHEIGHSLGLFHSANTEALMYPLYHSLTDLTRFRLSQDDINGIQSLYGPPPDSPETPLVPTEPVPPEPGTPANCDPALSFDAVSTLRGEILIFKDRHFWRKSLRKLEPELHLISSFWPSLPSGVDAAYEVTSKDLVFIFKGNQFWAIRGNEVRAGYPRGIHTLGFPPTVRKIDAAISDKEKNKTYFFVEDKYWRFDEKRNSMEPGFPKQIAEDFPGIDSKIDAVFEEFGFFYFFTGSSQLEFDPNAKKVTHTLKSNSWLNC

As a reminder, the IC50 is the concentration at which inhibition is half-maximal. Read a low IC50 as greater potency in that assay. The Ki is a measure of affinity in units of concentration, obtained from inhibition or displacement. In [1], `CN1C(=O)N(C[C@H](C(=O)NO)[C@@H](CC2CCCC2)C(=O)N2CCCCC2)C(=O)C1(C)C` displayed an IC50 above 10000 nM. Besides, the Ki in [2] is 230 nM.
Take `COc1ccc([C@@H](C(=O)N2CCCCC2)[C@H](CO)C(=O)NO)cc1`: the inhibition constant (Ki) on Collagenase 3 stood at 55 nM; at Stromelysin-1 it was 300 nM; at Interstitial collagenase, 213 nM; in [2], 66 nM. In [1], this compound gave an IC50 above 10000 nM.
Consider `CC[C@H](C(=O)NO)[C@H](C(=O)N1CCCC[C@H]1C(=O)NC)c1ccc(OC)cc1`, for which the Ki on Collagenase 3 was 7 nM; on Stromelysin-1 it was 11 nM; on Interstitial collagenase, 25 nM; in [2] it was 8 nM. Half-maximal inhibition in data set [1] (IC50) required 836 nM.
For the compound `CNC(=O)[C@@H](NC(=O)[C@H](c1ccc(OC)cc1)[C@H](CN1C(=O)N(C)C(C)(C)C1=O)C(=O)NO)C(C)(C)C`, the Ki on Collagenase 3 is 3 nM; on Stromelysin-1, 12 nM; on Interstitial collagenase, 0.7 nM; in [2], 57 nM. This compound also yielded an IC50 in data set [1] of 484 nM.
In general, bioavailability refers to the share of a dose that reaches the circulation, judged against a reference dose that is usually intravenous. Low values mean poor availability, high ones good availability. In general, Cmax refers to the maximum level reached in the sampled fluid or tissue. With `CC[C@H](C(=O)NO)[C@H](C(=O)N1CCCC[C@H]1C(=O)NC)c1ccc(Cl)cc1`, the Ki at Collagenase 3 stood at 2 nM; at Interstitial collagenase, 0.7 nM; in [2], 5 nM. In data set [1], this compound had an IC50 of 316 nM. In data set [3], this compound showed a clearance of 28.1 mL/min/kg. Moreover, in data set [4], the Vd was found to be 16.7 L/kg. The bioavailability in data set [5] worked out at 47.1%. In the data set with Rattus norvegicus, this compound yielded a Cmax of 388.6 nM.
As to `COc1ccc([C@@H](C(=O)N2CCCCC2)[C@H](CN2C(=O)N(C)C(C)(C)C2=O)C(=O)NO)cc1`, the Ki at Collagenase 3 stood at 19 nM; at Stromelysin-1, 187 nM; on Interstitial collagenase, 83 nM; in data set [2], 321 nM. Further, the IC50 in [1] is above 10000 nM.
As for `CNC(=O)[C@@H]1CCCCN1C(=O)[C@H](c1ccc(OC)cc1)[C@H](CO)C(=O)NO`, the figures for the Ki (on Collagenase 3; on Interstitial collagenase; in data set [2]) were 10 nM, 23 nM and 8 nM, respectively. For the same compound, the IC50 in [1] is above 10000 nM. This compound also gave a clearance in [3] of 23.2 mL/min/kg. The Vd in data set [4] amounted to 1.06 L/kg. Further, the bioavailability in data set [5] was found to be 8.4%. Moreover, the Cmax with Rattus norvegicus is on record as 38.1 nM.
Consider `CNC(=O)[C@@H](NC(=O)C(c1ccc(OC)cc1)C(CO)C(=O)NO)C(C)(C)C` (single isomer, unassigned), for which the Ki was found to be 0.5 nM at Collagenase 3 and 1 nM on Interstitial collagenase. For the same compound, half-maximal inhibition in data set [1] (IC50) required 48 nM. For the same compound, the clearance in [3] stood at 10 mL/min/kg. In addition, the Vd in data set [4] came out at 0.34 L/kg. The compound further showed a bioavailability in [5] of 3.2%. The same compound came in with a Cmax in the data set with Rattus norvegicus of 42.7 nM.
